ChEMBL document CHEMBL3769384, “Discovery of Tetrahydropyrazolopyridine as Sphingosine 1-Phosphate Receptor 3 (S1P3)-Sparing S1P1 Agonists Active at Low Oral Doses” (J Med Chem, 2016)
pEC50, pIC50: −log10 of the molar value.

Assays:
[1] = target: Sphingosine 1-phosphate receptor 3 (Homo sapiens, UniProt Q99500); test: Agonist activity at human S1P3 receptor expressed in RBL cells by [35S]GTP-gammaS accumulation assay; type: cell-based
In short: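 Sucrose-gradient-purified RBL S1P3 membranes (0.44 µg/well) precoupled 30 min on ice to WGA SPA beads with 2 µg/well saponin in HEPES/MgCl2/NaCl buffer pH 7.4. 5 µM GDP final and 0.3 nM [35S]GTPγS final added, then dispensed onto compound in DMSO. Read by scintillation proximity after 3 h at room temperature.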

[2] = target: T1, Sphingosine 1-phosphate receptor 4 (Homo sapiens, UniProt O95977); test: Agonist activity at human S1P4 receptor expressed in CHO-K1 cells by aequorin calcium accumulation assay; type: functional, cell-based
T1 sequence (O95977 whole entry): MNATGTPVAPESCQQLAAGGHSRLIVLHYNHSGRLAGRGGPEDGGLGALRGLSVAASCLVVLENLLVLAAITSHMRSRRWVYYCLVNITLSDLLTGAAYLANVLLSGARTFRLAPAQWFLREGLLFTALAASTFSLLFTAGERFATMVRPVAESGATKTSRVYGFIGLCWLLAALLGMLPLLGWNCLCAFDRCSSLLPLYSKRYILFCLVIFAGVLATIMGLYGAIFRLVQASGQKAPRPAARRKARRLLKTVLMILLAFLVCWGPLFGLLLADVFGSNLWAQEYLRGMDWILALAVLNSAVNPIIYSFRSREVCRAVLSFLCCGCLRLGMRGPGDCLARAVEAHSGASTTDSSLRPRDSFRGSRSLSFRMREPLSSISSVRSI
In short: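 CHO-K1 aequorin lines revived in DMEM F12 with 10% charcoal-stripped FBS, recovered 30 min at 37°C, then loaded 18-24 h at room temperature in the dark with 5 µM coelenterazine at 2.5x10^6 cells/mL. Cells were added at 1x10^5/well to compound, and flash luminescence was recorded immediately.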

[3] = Intrinsic clearance in cynomolgus monkey hepatocytes at 0.5 uM after 2 hrs by LC-MS/MS analysis; type: ADME, cell-based, Macaca fascicularis, Hepatocyte
Hepatocyte = test: Intrinsic clearance in human hepatocytes at 0.5 uM after 2 hrs by LC-MS/MS analysis; type: ADME, cell-based
In short: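 Compound at 0.5 µM incubated with pooled cryopreserved hepatocytes (0.7 million cells/mL) in Williams Medium E at 37°C under CO2/O2. Supernatants analysed by LC-MS/MS. CLi was derived from a first-order rate constant, scaled with 1.2x10^8 cells/g liver (human, rat, mouse) or 2.4x10^8 cells/g liver (dog).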

[4] = Fraction unbound in CD rat blood after 4 hrs by LC-MS/MS analysis; type: ADME, tissue-based
In short: (§1)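 Fresh blood (CD rat, CD1 mouse, Beagle dog, single human donor) spiked at 1000 ng/mL and dialysed against PBS by rapid equilibrium dialysis for 4 h at 37°C. Matrix-matched LC-MS/MS; unbound fraction taken from the buffer/blood peak area ratio.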

[5] = Fraction unbound in beagle dog blood after 4 hrs by LC-MS/MS analysis; type: ADME, tissue-based, Canis lupus familiaris; in short: as §1
[6] = Fraction unbound in human blood after 4 hrs by LC-MS/MS analysis; type: ADME, tissue-based; in short: as §1
Cytochrome P450 2C9 = Cytochrome P450 2C9 (Homo sapiens, UniProt P11712); test: Inhibition of CYP2C9 (unknown origin) coexpressed in Escherichia coli with human NADPH reductase using 7-methoxy-4-trifluoromethylcoumarin-3-acetic acid as substrate after 10 mins by fluorescence assay; type: ADME
In short: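 Recombinant CYP co-expressed in E. coli with human NADPH reductase, incubated with an isoform-specific pro-fluorescent substrate and compound (nine concentrations, 0.1-100 µM) plus a 0.2 mM NADPH regenerating system for 10 min at 37°C. Fluorescent metabolite formation was monitored.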

[7] = Activation of CYP1A (unknown origin); type: ADME; settings: human

Sphingosine 1-phosphate receptor 3, sequence (Q99500 whole entry): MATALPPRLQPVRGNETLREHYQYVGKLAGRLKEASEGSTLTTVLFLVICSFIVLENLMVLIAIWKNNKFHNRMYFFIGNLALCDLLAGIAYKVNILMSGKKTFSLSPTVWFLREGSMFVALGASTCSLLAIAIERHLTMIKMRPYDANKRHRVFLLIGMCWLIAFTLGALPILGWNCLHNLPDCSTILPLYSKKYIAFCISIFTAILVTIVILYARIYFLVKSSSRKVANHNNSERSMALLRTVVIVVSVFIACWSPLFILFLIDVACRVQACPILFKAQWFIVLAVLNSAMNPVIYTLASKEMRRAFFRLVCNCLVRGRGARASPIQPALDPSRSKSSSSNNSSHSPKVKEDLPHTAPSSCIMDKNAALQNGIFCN
Cytochrome P450 2C9, sequence (P11712 whole entry, canonical isoform): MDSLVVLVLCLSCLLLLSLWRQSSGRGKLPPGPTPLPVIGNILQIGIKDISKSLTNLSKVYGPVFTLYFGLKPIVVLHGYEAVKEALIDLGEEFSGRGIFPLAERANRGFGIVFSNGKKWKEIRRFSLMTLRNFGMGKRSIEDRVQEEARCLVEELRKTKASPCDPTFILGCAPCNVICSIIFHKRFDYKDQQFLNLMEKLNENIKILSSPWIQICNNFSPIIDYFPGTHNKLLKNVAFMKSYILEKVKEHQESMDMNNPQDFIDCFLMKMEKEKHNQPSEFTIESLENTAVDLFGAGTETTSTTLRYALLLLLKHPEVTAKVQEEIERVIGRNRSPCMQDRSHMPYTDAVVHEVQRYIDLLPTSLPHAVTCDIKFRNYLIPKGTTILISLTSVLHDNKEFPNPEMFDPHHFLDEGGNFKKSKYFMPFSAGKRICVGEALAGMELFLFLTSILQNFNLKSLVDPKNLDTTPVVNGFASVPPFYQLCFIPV

For Cc1c2c(nn1-c1nnc(-c3ccc(OC(C)C)c(Cl)c3)s1)CCN(CCC(=O)O)C2, the pEC50 [1] was < 4.50, the pEC50 [2] was < 4.40 and the CLH [3] was 4.2 mL/min/g. The CLH (Hepatocyte) was 1.8 mL/min/g, the fraction unbound at 4 h [4] was 0.014 and the fraction unbound at 4 h [5] was 0.011. The fraction unbound at 4 h [6] was 0.008, the pIC50 (Cytochrome P450 2C9) was < 4.30 and the Activity [7] was “Not Active”.
